Laboratory results taken from ChEMBL document CHEMBL1144581, “alpha-Amino acid derivatives as proton pump inhibitors and potent anti-ulcer agents” (2007).

Columns and labels:
[1] = organism: Rattus norvegicus; assay: Inhibition of gastric H+/K(+)-ATPase activity in Sprague-Dawley rat microsomal vesicles at 10 umol; format: microsomes; conditions: Stomach, Microsome
Outline: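 Rat gastric microsomes were prepared by density gradient and differential centrifugation. The medium held 40 mM Tris-HCl pH 7.4, 2 mM MgCl2, 10 mM KCl (water for blank) and […] vesicular protein. Compound was preincubated 30 min at 37 °C. Tris-ATP at 0.3, 1.0 or 3 mM was then added for 20 min and stopped with chilled 10% TCA. Released Pi was read at 530 nm; % inhibition vs control.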

[2] = organism: Rattus norvegicus; assay: Antisecretory activity in rat pylorus ligation-induced ulcer model determined by ratio of free acidity inhibition in drug treated to untreated control; format: functional
Outline: (§1)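 Sprague Dawley rats (130-150 g) fasted 24 h with water ad libitum; pylorus ligated through a midline incision under ether anesthesia. Dosing oral, 1 h before ligation. Gastric juice free and total acidity titrated against 0.01 N NaOH, with Topfer's reagent and phenolphthalein as indicators. Values expressed as ratio of percent inhibition, treated vs control group.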

[3] = organism: Rattus norvegicus; assay: Antisecretory activity in rat pylorus ligation-induced ulcer model determined by ratio of total acidity inhibition in drug treated to untreated control; format: functional; outline: as §1

inhibition [1] [%]	Compound	Activity [2]	Activity [3]
52	CC(C)N1C(=O)CC[C@H]1C(=O)OC(C)(C)C	0.72	0.69
55	CC(C)(C)[C@H]1OC(=O)[C@@]2(C3(O)CCCCC3)CCC(=O)N12	0.2	0.22
92	O=C(O)[C@@H]1CCCN1C(=O)Cc1ccccc1	0.41	0.38
46	O=C(N[C@H](CO)C(=O)O)OCc1ccccc1	0.36	0.49
67	O=C1CC[C@@H](C(=O)O)N1 [PIDOLIC ACID]	0.69	0.75
52	COC(=O)[C@@H]1CCCN1C(=O)Cc1ccc(OC)cc1	0.81	0.86
65	CCOC(=O)[C@@H](NC(=O)OCc1ccccc1)C(O)/C=C/c1ccccc1 (stereo not given in full)	0.93	0.98
91	COC(=O)[C@@H]1CCCN1C(=O)c1ccccc1	0.9	1.14
46	COC(=O)[C@@H]1CCC(=O)N1Cc1ccc(Cl)cc1	0.67	1.01
49	COc1ccccc1CN1C(=O)CC[C@H]1C(=O)O	0.61	0.64
44	O=C(O)[C@@H]1CCC(=O)N1Cc1ccccc1	0.86	0.93
79	Cc1ccc(CN2C(=O)CC[C@H]2C(=O)OC(C)(C)C)cc1	0.48	0.52
88	CC(C)(C)OC(=O)[C@@H]1CCC(=O)N1Cc1ccccc1Cl	0.17	0.27
10	CCOC(=O)[C@@H](NC(=O)OCc1ccccc1)C(O)C#C[Si](C)(C)C (stereo not given in full)	1.01	1
44	CC(C)(C)[C@H]1OC(=O)[C@@]2([C@@H](O)c3ccccc3)CCC(=O)N12	0.17	0.27
